# Test results reported in PubChem BioAssay.
# Several values for one entry are separate records, joined by “and”; a condition that tells them apart may be missing. Equal entries are not always repeated. Activity calls are given as the source filed them.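 The calls were made as follows, unless noted: active = viability at or under a set limit in both replicates, limit being median viability minus 3 SD (cut at about 48% in these data, passing the limit was not always enough); inconclusive = at or under the limit in just one replicate; inactive = at or above the limit in both replicates.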
# Experiments:
# [1] = SK-BR-3 cell growth inhibitors, pilot screen, 24 h, human (AID 572;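 active = viability at or below 10% of carrier control in both of two separate runs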;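 also: compound exposure lasted between 18 and 24 h rather than exactly 24 h; 100% = carrier-treated control wells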); settings: SK-BR-3 viability, CellTiter-Glo luminescence, at 10 µM, stronger effect = lower value
# [2] = HUVEC growth inhibition – cell-based, human, primary screen (AID 575;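 active = viability at or below 30% in both replicate assays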;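 also: 100% = median of untreated cell wells with 0.1% DMSO on each plate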); settings: HUVEC proliferation, CellTiter-Glo luminescence, 72 h; at 10 µM; stronger effect = lower value
# Outline: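 Test system: primary human umbilical vein endothelial cells; medium: endothelial basal medium with 2% FBS plus growth supplements; dosing: 10 µM compound only; times: 72 h treatment at 37 °C; signal: CTG luminescence; read-out: % viability relative to median vehicle-well signal on each plate; control set: vehicle and MePR control wells; plate: 384-well, collagen-coated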
# [3] = growth inhibitors of H69AR lung tumor, primary screen, human, duplicate replicates (AID 580); settings: H69AR lung tumor cells viability, ATP luminescence, 72 h; at 10 µM; stronger effect = lower value;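 also: 100% = mean luminescence of untreated wells and 0% = no signal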
# [4] = reversal of MRP1-mediated doxorubicin resistance, pilot screen, H69AR cells, doxorubicin co-treatment (AID 601;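 active = viability loss from added drug above about 55%, and viability with drug at most 40%, in both replicates, limit read from the data, passing the limit was not always enough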); settings: CellTiter-Glo, 72 h, at 10 µM; for differential viability (reversal): stronger effect = higher value
# [5] = 384-well plate pilot, post-Golgi transport modulator project, inhibition of yeast transport mutant growth (AID 636; in the data active = inhibition above about 31%); settings: absorbance 615 nm, about 18 h, stronger effect = higher value
# [6] = growth suppression of yeast trafficking mutant, preliminary HTS, modulators of trafficking downstream of Golgi apparatus project, 1536-format plate, OD 615 nm (AID 637; in the data active = inhibition above about 30%); settings: yeast transport mutant growth, absorbance 615 nm, 18 h; stronger effect = higher value
# [7] = H69AR cells + 2 uM doxorubicin, measured here: viability with 2 uM doxorubicin, stronger effect = lower value
# [8] = H69AR cells, compound alone cytotoxicity
Compound,viability [1],viability [2],viability [3],differential viability (reversal) ([4]; H69AR cells + 2 uM doxorubicin),"viability [4, 7]","viability [4, 8]",inhibition [5],inhibition [6]
Cc1ccc(NC(=O)CC2C(=O)NC3CCCCC3N2C(=O)c2ccc(F)cc2)cc1C (stereo not drawn),108% (inactive),100% (inactive),101% (inactive),12.5% (inactive),88.5%,101%,-2.47% (inactive),3.11% (inactive)
Cn1c(Cl)cnc1C1CC(=O)c2cc(Cl)ccc2O1 (stereo not drawn),112% (inactive),15.5% (active),2.09% (active),0.045% (inactive),2.04%,2.09%,-4.46% (inactive),3.64% (inactive)
CC1(C)CC(=O)CC(=Nc2ccc(C(=O)O)cc2)C1,92% (inactive),97.3% (inactive),87.7% (inactive),-4.41% (inactive),92.1%,87.7%,-3.64% (inactive),-0.16% (inactive)
CC(=O)OC[C@H]1O[C@@H](n2ncc(=O)[nH]c2=O)[C@H](OC(C)=O)[C@@H]1OC(C)=O,103% (inactive),84.3% (inactive),91.3% (inactive),3.12% (inactive),88.2%,91.3%,-0.39% (inactive),3.17% (inactive)
CCc1[nH]nc2c1C1(CCN(C(=O)OCc3ccccc3)CC1)C(C#N)=C(N)O2,112% (inactive),85.6% (inactive),85.2% (inactive),-0.55% (inactive),85.8%,85.2%,-8.9% (inactive),2.1% (inactive)
Cc1cccc(-n2ncc3c(NCc4cccs4)ncnc32)c1,64% (inactive),61.8% (inactive),66.1% (inactive),-22.8% (inactive),88.9%,66.1%,26.2% (inactive),0.36% (inactive)
O=C(Nc1ccon1)c1cccc(S(=O)(=O)N2CCCC2)c1,96% (inactive),99.5% (inactive),87.8% (inactive),-10.9% (inactive),98.8%,87.8%,-2.53% (inactive),-0.55% (inactive)
CCn1c(SCC(N)=O)nnc1-c1ccc(S(=O)(=O)N2CCN(C)CC2)cc1,97% (inactive),105% (inactive),95.8% (inactive),9.21% (inactive),86.6%,95.8%,2.93% (inactive),6.73% (inactive)
Cc1cc(=O)n2[nH]c(-c3ccc(Cl)cc3)cc2n1,108% (inactive),75.8% (inactive),99.2% (inactive),8.53% (inactive),90.7%,99.2%,-4.66% (inactive),5.45% (inactive)
C[C@@H]1CCC[C@H](C)N1NC(=O)c1ccc(Cl)c(S(N)(=O)=O)c1,100% (inactive),88.5% (inactive),99.7% (inactive),7.9% (inactive),91.8%,99.7%,0.39% (inactive),-6.5% (inactive)
COC(=O)c1[nH]c2ccc(C)cc2c1NC(=O)CN1CCN(C(=O)c2ccccc2)CC1,130% (inactive),94% (inactive),78.4% (inactive),33.4% (inactive),44.9%,78.4%,-4.67% (inactive),-0.36% (inactive)
O=P(CCNCc1ccco1)(c1ccccc1)c1ccccc1,110% (inactive),97.8% (inactive),97.4% (inactive),2.59% (inactive),94.8%,97.4%,-5.6% (inactive),-4.18% (inactive)
Cc1cc(N2C(=O)CC(N3CCN(c4ccc(C(=O)c5cccs5)cc4)CC3)C2=O)no1 (stereo not drawn),96% (inactive),87.4% (inactive),87.6% (inactive),-4.99% (inactive),92.6%,87.6%,-3.42% (inactive),13.6% (inactive)
COc1ccc(C2=CC(=O)OC3(CCCCC3)O2)cc1,97% (inactive),93.2% (inactive),56.5% (inactive),-28.8% (inactive),85.3%,56.5%,-9.18% (inactive),7.42% (inactive)
CCCC1(CCC)NC(=O)NC1=O,121% (inactive),94.7% (inactive),98.2% (inactive),0.09% (inactive),98.1%,98.2%,-0.26% (inactive),0.66% (inactive)
O=C(CSc1ccccc1C(=O)NCCCN1CCCC1=O)NCc1ccco1,108% (inactive),102% (inactive),82.3% (inactive),2.32% (inactive),80%,82.3%,-3.6% (inactive),6% (inactive)
C=CCN=C1SCC(=O)N1S(=O)(=O)c1ccc(C)cc1,88% (inactive),89.1% (inactive),113% (inactive),13.6% (inactive),99.4%,113%,-4.73% (inactive),1.64% (inactive)
COC(=O)c1ccc(CSc2nnnn2Cc2ccccc2)cc1,111% (inactive),98.6% (inactive),86% (inactive),0.715% (inactive),85.2%,86%,-4.13% (inactive),-2.36% (inactive)

Compound,viability [1],viability [2],viability [3],differential viability (reversal) ([4]; H69AR cells + 2 uM doxorubicin),"viability [4, 7]","viability [4, 8]",inhibition [5],inhibition [6]
CC(C)[N+]1(C)[C@@H]2CC[C@H]1CC(OC(=O)C(CO)c1ccccc1)C2 (stereo partly drawn),113% (inactive),96% (inactive),100% (inactive),9.31% (inactive),90.9%,100%,-6.36% (inactive),-2.83% (inactive)
CCCCOc1ccc(C(=O)Nc2ccc(N3CCN(C(C)=O)CC3)cc2)cc1,81% (inactive),88.8% (inactive),94.4% (inactive),-11.3% (inactive),106%,94.4%,-1.78% (inactive),0.91% (inactive)
CCN(CC)CCN1C(=O)C(=O)/C(=C(/O)c2ccc(OC(C)C)cc2)C1c1ccncc1 (stereo not drawn),133% (inactive),112% (inactive),91.1% (inactive),6.59% (inactive),84.5%,91.1%,-6.76% (inactive),3.09% (inactive)
COC(=O)CS(=O)(=O)c1nnc([C@H](Cc2ccccc2)NC(=O)OC(C)(C)C)o1,77.5% (inactive),3.82% (active),1.21% (active),0.515% (inactive),0.69%,1.21%,-5.45% (inactive),-12.3% (inactive)
c1ccc(Cc2nn3c(Cn4cnc5ccccc54)nnc3s2)cc1,128% (inactive),78.9% (inactive),85.8% (inactive),3.46% (inactive),82.3%,85.8%,-5.34% (inactive),-0.65% (inactive)
Cc1c(NC(=O)c2nn(C)c(=O)c3ccccc23)c(=O)n(-c2ccccc2)n1C,94% (inactive),108% (inactive),97.9% (inactive),8.84% (inactive),89.1%,97.9%,-1.92% (inactive),-8.06% (inactive)
CC1(C)Cc2c(sc3c2C2=NCCN2C=N3)CS1,87% (inactive),108% (inactive),105% (inactive),5.41% (inactive),99.4%,105%,2.05% (inactive),2.73% (inactive)
CCc1ccccc1N1C(=O)C2CC(C)=C(C)CC2C1=O (stereo not drawn),89% (inactive),104% (inactive),103% (inactive),18% (inactive),84.7%,103%,-5.73% (inactive),0% (inactive)
CCC(=O)Nc1nn(C)c2nc3c(C)cccc3cc12,92% (inactive),105% (inactive),104% (inactive),17.2% (inactive),86.4%,104%,-3.47% (inactive),-4.18% (inactive)
CCN(CC)CC(=O)Nc1c(C)cccc1C,101% (inactive) and 123% (inactive),97.3% (inactive) and 96.1% (inactive),107% (inactive) and 101% (inactive),15.8% (inactive) and 10.7% (inactive),91.2% and 90%,107% and 101%,-3.38% (inactive),-3.67% (inactive) and 1.67% (inactive)
CSc1nnc(-c2cnccn2)n1Cc1ccccc1,96% (inactive),92.5% (inactive),102% (inactive),6.43% (inactive),95.7%,102%,-2.88% (inactive),0.73% (inactive)
CCC1CCCCN1S(=O)(=O)c1ccc(C(=O)Nc2nnc(-c3ccccc3Cl)o2)cc1 (stereo not drawn),74% (inactive),13.5% (active),20.1% (active),-21.7% (inactive),41.8%,20.1%,-0.13% (inactive),11.6% (inactive)
CC(C)c1ccc(CNc2ccc(N3CCOCC3)cc2)cc1,74% (inactive),81.7% (inactive),88.4% (inactive),0.93% (inactive),87.5%,88.4%,-6.89% (inactive),-5.82% (inactive)
C=CCNC(=O)C1CC(=O)N(c2ccc(OCC(=O)Nc3ccc(OC)cc3)cc2)C1 (stereo not drawn),99% (inactive),112% (inactive),108% (inactive),5.12% (inactive),103%,108%,-0.81% (inactive),-0.18% (inactive)
COC(=O)CNc1nc(C2CC2)nc2c1nnn2Cc1ccccc1Cl,89% (inactive),84.9% (inactive),94.7% (inactive),-2.29% (inactive),97%,94.7%,-9.04% (inactive),1.13% (inactive)
O=C(CCn1c(=O)oc2ccccc21)N1CCN(c2ccccc2Cl)CC1,72% (inactive),54.2% (inactive),11.2% (active),-55.1% (inactive),66.3%,11.2%,7.3% (inactive),-2% (inactive)
O=c1c2ccccc2c(/C=N/n2cnnc2)c(O)n1-c1ccccc1,84% (inactive),103% (inactive),100% (inactive),16.3% (inactive),83.9%,100%,-7.7% (inactive),-3.09% (inactive)
O=C(CN(C1CCCCC1)S(=O)(=O)c1ccccc1)NCc1cccnc1,83% (inactive),103% (inactive),96% (inactive),3.4% (inactive),92.6%,96%,-6.76% (inactive),-0.55% (inactive)
